FGF22 binding: binders of human FGF22 protein, primary screen, FGF22 synaptogenesis inhibitor project, biophysical, thermal shift, single point; recombinant FGF22 thermal shift, SYPRO orange fluorescence; percent of sucrose octasulfate shift, DMSO zero; activity (Tm shift, normalised), % at 9.99 µM; 340,000 compounds, 1.5% hits;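 active means mean Tm shift, scaled 0 neutral to 100 positive control, at about 1.3% or above, every replicate too, limit read from the data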
Jurkat NFkB inh: inhibitors of induced NF-kB luciferase reporter, primary screen, TCR NF-kB activation inhibitor project, cell-based, luminescence, uHTS. Jurkat, PMA/ionomycin-induced NF-kB luciferase reporter. inhibition, % at 4 µM. 330,000 compounds, 0.53% hits; in the data active means inhibition above about 50%
NR2E3 ag-1: NR2E3 agonists in two-hybrid cells, primary screen, cell-based, luminescence, CHO-S, Gal4-NCOR/VP16-NR2E3 | inhibition of corepressor binding, % at 3.98 µM | luciferase | AID 602229, 2012 | 360,000 compounds, 0.35% hits | Photoreceptor-specific nuclear receptor (Homo sapiens), Q9Y5X4;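 active means inhibition above the mean of all tested compounds plus 3 SD, cut at about 70% in these data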;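 further: higher means lower luciferase signal from less NR2E3 corepressor binding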
Target sequence (Q9Y5X4 whole entry, looked up, the tested form may be a part): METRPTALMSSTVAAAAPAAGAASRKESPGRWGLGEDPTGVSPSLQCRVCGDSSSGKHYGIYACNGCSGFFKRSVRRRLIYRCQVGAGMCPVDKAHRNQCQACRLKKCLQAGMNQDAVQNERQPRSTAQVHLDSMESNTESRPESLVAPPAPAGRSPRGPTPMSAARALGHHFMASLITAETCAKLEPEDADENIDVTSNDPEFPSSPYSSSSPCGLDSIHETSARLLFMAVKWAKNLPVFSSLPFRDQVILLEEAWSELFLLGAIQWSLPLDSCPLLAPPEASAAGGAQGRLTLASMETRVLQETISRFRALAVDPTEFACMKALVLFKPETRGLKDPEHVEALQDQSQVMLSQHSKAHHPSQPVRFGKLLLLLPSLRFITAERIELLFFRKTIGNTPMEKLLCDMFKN
miR122 inh: miR-122 Renilla sensor signal increase in Huh7, primary screen, miR-122 inhibitor project, cell-based, single point, plate reader. Huh7 miR-122 Renilla luciferase sensor, 48 h; neutral wells = 0, positive control = 100. activation (reporter increase), % at 12.5 µM. 340,000 compounds, 0.3% hits. AID 602342, 2012;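 active means mean replicate activation score at least 90 and every replicate individually at or above 90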;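 further: higher luciferase means less miR-122 activity so hits act as miR-122 inhibitors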
NR2E3 ag-2: inhibitors of NR2E3-RetCOR corepressor binding, primary screen, NR2E3 agonist project, biochemical, TR-FRET, GST-NR2E3, biotin-RetCOR; 320,000 compounds, 0.12% hits; Photoreceptor-specific nuclear receptor (Homo sapiens), Q9Y5X4; inhibition of corepressor binding, % at 4.78 µM; 1536-well;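 active means percent inhibition above the cutoff of mean plus 3 SD of all tested compounds, set per screening campaign, cut at about 20% in these data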
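system = GST-tagged NR2E3 plus biotinylated RetCOR corepressor | input = 1.35 nM GST-NR2E3 | also added = 7 nM biotin-RetCOR | schedule = 5 h incubation at 4 °C | measured by = TR-FRET with europium anti-GST and streptavidin-D2, 340 nm excitation | read-out = percent loss of FRET ratio relative to control wells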
697 NFkB inh: inhibitors of PMA/ionomycin-induced NF-kB reporter, 697 cells, primary screen, B-cell NF-kB inhibitor project, cell-based, luminescence, uHTS | 697 B-cell NF-kB luciferase reporter, 16 h | inhibition, % at 4 µM | 330,000 compounds, 0.33% hits | AID 435022, 2010; in the data active means inhibition above about 35%
697 NFkB conf: PMA/ionomycin-induced NF-kB reporter inhibitors, 697 retest, confirmation, B-cell NF-kB inhibitor project, cell-based, luminescence, single concentration. 697 B-cell NF-kB luciferase, 16 h. 2,000 compounds, 35% hits. shares compounds with 697 NFkB inh. inhibition, % at 4 µM; in the data active means inhibition mostly above about 28%, no sharp cut-off; inactive means mostly below about 22%
A number is an active result; 0 = inactive; - = no result given. Hits are enriched below; roughly 2.2% of the tested compounds scored in any of these assays.

SMILES	FGF22 binding	Jurkat NFkB inh	NR2E3 ag-1	miR122 inh	NR2E3 ag-2	697 NFkB inh	697 NFkB conf
Cc1noc(C)c1NC(=O)Nc1ccc2c(c1)C(=O)N([C@@H](C)CO)C[C@@H](C)[C@H](CN(C)Cc1ccccc1)OCCCC[C@H](C)O2	-	-	-	0	-	-	-
C[C@@H]1CCCCO[C@@H](CN(C)Cc2ccc(C(=O)O)cc2)[C@H](C)CN([C@H](C)CO)C(=O)c2cc(NC(=O)Nc3cccc4ccccc34)ccc2O1	0	-	-	0	-	-	-
N/C(=N\OC(=O)COc1ccc2ccccc2c1Br)c1ccccn1	0	0	0	0	0	0	-
CCOC(=O)c1[nH]c(C)c(C(=O)NCCc2ccc(OC)cc2)c1C	0	0	0	0	0	35.7	0
COc1ccc(COc2cc(-c3cccc(OC)c3)nc3ccc(NC(=O)c4ccccc4)cc23)cc1	0	0	0	0	0	40	0
CC(C)CNc1ncnc2c1ncn2[C@H]1CN(Cc2ccncc2)C[C@@H](CO)O1	0	-	0	0	-	-	-
C[C@@H]1CN([C@H](C)CO)C(=O)c2cc(/C=C/c3ccccc3)cnc2O[C@H]1CN(C)Cc1ccc2c(c1)OCO2	0	-	-	0	-	-	-
Cc1cc(C)c(S(=O)(=O)N2CCCCC2CCNC(=O)C(=O)NC2CC2)c(C)c1 (centres undefined)	-	0	0	-	0	0	0
Cc1ccc(-c2cc(C(=O)NCCCN3CCOCC3)no2)cc1	-	0	0	0	0	87	85
Cc1ccc2sc(NC(=O)CSc3nc(C)cc(C)c3C#N)nc2c1	-	0	0	0	0	0	-
O=C(C[C@H]1CC[C@@H](NC(=O)CCN2CCCCC2)[C@@H](CO)O1)NCc1ccc(Cl)c(Cl)c1	0	-	-	0	-	-	-
CC1CC(C)(C)Nc2ccc(OC(=O)c3ccco3)cc21 (centres undefined)	-	0	0	-	0	53	63
COCC(=O)Nc1ccc2c(c1)C(=O)N(C)[C@H]1CC[C@@H](CC(=O)Nc3ccccc3)O[C@H]1CO2	0	-	-	0	-	-	-
Cc1nc2ccccc2n1Cc1ccccc1	0	0	0	0	0	0	-
COc1ccc(C(=O)N/N=C/c2cc3ccccc3[nH]c2=S)cc1	-	0	0	0	0	36	0
C[C@H](CO)N1C[C@H](C)[C@@H](CN(C)Cc2ccccc2)Oc2ccc(NC(=O)C3CC3)cc2CC1=O	0	-	-	0	-	-	-
O=C(CN1CCNC(=O)C1)NCCc1ccc(Cl)cc1Cl	0	0	0	-	0	0	-
C[C@H](NC(=O)C[C@@H]1CC[C@@H](NC(=O)c2cccnc2)[C@H](CO)O1)c1ccccc1	0	-	-	0	-	-	-
C[C@H](CO)N1C[C@H](C)[C@@H](CN(C)Cc2ccc(C(=O)Nc3ccccc3N)cc2)Oc2c(NS(=O)(=O)c3ccccc3)cccc2C1=O	0	-	-	-	-	-	-
COc1ccc(-c2nsc(SCC(=O)Nc3cc(C)on3)n2)cc1	-	0	0	0	0	43	30
O=C(c1cc(COc2cccc(C(F)(F)F)c2)on1)N1CCCC1	0	-	0	0	-	-	-
C#CCn1c(S(=O)(=O)Cc2ccc(C)cc2)nc(-c2ccccc2)c1-c1ccccc1	-	0	0	0	0	0	0
Oc1ccc(N=Nc2ccc3c(c2)OCO3)c2ccccc12	-	0	-	-	0	0	0
O=[N+]([O-])c1ccccc1S(=O)(=O)Nc1nc2ccccc2s1	0	0	0	0	0	0	-
COc1ccc(NC(=O)N(C)C[C@H]2OCCCC[C@H](C)Oc3ccc(NC(=O)Nc4ccccc4)cc3C(=O)N([C@H](C)CO)C[C@@H]2C)cc1	0	-	-	0	-	-	-
Cc1ccc(-n2ncc3c(SCc4ccccn4)ncnc32)c(C)c1	0	0	0	-	0	0	0
COc1ccc(N2CCN(C(=O)c3ccc(CS(=O)c4cccc(Cl)c4)o3)CC2)cc1 (centres undefined)	0	-	0	0	-	-	-
